Measured values from different studies.
Protocols differ between the studies behind these lines.
HTR2B: 5-hydroxytryptamine receptor 2B (HTR2B, Homo sapiens, UniProt P41595)
Neuronal acetylcholine receptor; alpha3/beta4: Neuronal acetylcholine receptor; alpha3/beta4 (Rattus norvegicus, UniProt P04757+P12392)

CN(C)C(=N)N=C(N)N — Ki (speB (Escherichia coli, UniProt P60651); enzyme activity, inhibitor, absorbance; pH 6.5): 1180 µM
O=S(=O)(O)c1ccc2c(N=Nc3c(O)ccc4ccccc34)cccc2c1 — IC50 (Bcl-2-related protein A1 (Mus musculus, UniProt Q07440, C113S/P104K); ligand displacement, FP): 32 µM
CNC(=O)c1ccc(-c2cnn3ccc(C(=O)N(C)c4ccc(Cl)c(C(=O)OC)c4)cc23)cc1 — IC50 (HTR2B; cell-free assay): > 30 µM
CC(C)N(CCc1c[nH]c2cccc(OC(=O)CCCC(=O)O)c12)C(C)C — IC50 (HTR2B; ligand displacement, radioligand): 3.6 µM
Cc1cc(-c2ccccc2)nnc1NCCN1CCNCC1 — IC50 (HTR2B; calcium signal, antagonist, fluorescence): 0.054 µM
COc1ccc2[nH]c3c(c2c1)CCN(C)CC3 — IC50 (Neuronal acetylcholine receptor; alpha3/beta4; ion current, antagonist, two-electrode voltage clamp; oocytes): 21.3 µM
COC(=O)c1cc(N(C)C(=O)c2ccn3ncc(-c4ccc(C(=O)O)cc4)c3c2)ccc1Cl — IC50 (Rho-associated protein kinase 2 (ROCK2, Homo sapiens, UniProt O75116); enzyme activity, inhibitor): > 30 µM
Cn1ccc2cc3c(cc21)CCN3C(=O)Nc1cccnc1 — Ki (HTR2B; ligand displacement, radioligand): 0.0064 µM
COc1ccc2c3c([nH]c2c1)CCN(C)CC3 — IC50 (Neuronal acetylcholine receptor; alpha3/beta4; ion current, antagonist, two-electrode voltage clamp; oocytes): 31.4 µM
CC[C@H](C)[C@H](NC(C)=O)C(=O)N[C@@H](CCC(=O)O)C(=O)N[C@H](C(=O)N[C@H](C=O)CC(=O)O)[C@@H](C)O — IC50 (Caspase-4 (CASP4, Homo sapiens, UniProt P49662); enzyme activity, inhibitor): 0.555 µM
